Experimental data published in ChEMBL document CHEMBL3525987, “Assessment of exposure of metabolites in preclinical species and humans at steady state from the single-dose radiolabeled absorption, distribution, metabolism, and excretion studies: a case study” (Drug Metab Dispos, 2012).

Legend:
Homo sapiens [1] = test: Tmax as total radioactivity in human plasma at 100 mg, po administered as single dose by LC-MS/MS analysis; assay type: ADME, organism-based; design: dosed compound name [14C]lixivaptan; settings: in vivo
Outline: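 Single oral 100 mg [14C]drug to healthy male volunteers; plasma at 0.25-144 h. Parent by validated LC-MS/MS, total radioactivity by LSC as ng-equiv/ml; Tmax from observed data; t1/2 = 0.693/kel from log-linear terminal regression.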

Rattus norvegicus [2] = test: Cmax as total radioactivity in male Sprague-Dawley rat plasma at 10 mg/kg, po administered as single dose via gavage by LC-MS/MS analysis; assay type: ADME, organism-based; design: dose 10 mg/kg, dosed compound name [14C]lixivaptan, route oral; settings: in vivo
Outline: (§1)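 Jugular-cannulated Sprague-Dawley rats (5/gender) were fasted 18 h and gavaged once with 10 mg/kg [14C]lixivaptan suspended in water/pluronic F68. K2EDTA blood was taken at 0.25–168 h, with donor blood replaced from 1 h on. Total radioactivity was read by LSC (ng-equiv/ml) and parent by validated LC-MS/MS. Noncompartmental Cmax, log-linear kel and trapezoidal AUC followed.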

Rattus norvegicus [3] = test: AUC(0 to t) as total radioactivity in male Sprague-Dawley rat plasma at 10 mg/kg, po administered as single dose via gavage by LC-MS/MS analysis; assay type: ADME, organism-based; design: dose 10 mg/kg, dosed compound name [14C]lixivaptan, route oral; settings: in vivo; outline: as §1
[4] = Drug recovery in urine of human at […], po administered as single dose measured after 168 hrs by liquid scintillation counting; assay type: ADME, organism-based; design: dosed compound name [14C]lixivaptan, route oral; settings: in vivo
Outline: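 Healthy male volunteers given single oral 100 mg (200 µCi) [14C]drug capsules after ≥10 h fast. Urine at 0-4, 4-8, 8-12, 12-24 h then 24-h intervals; feces as passed, to 168 h. Urine LSC; feces homogenized in water, combusted, LSC; % of dose.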

Homo sapiens [5] = test: Total drug recovery in human at […], po administered as single dose measured after 168 hrs by liquid scintillation counting; assay type: ADME, organism-based; design: dosed compound name [14C]lixivaptan, route oral; settings: in vivo
Outline: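 Healthy male volunteers given a single 100 mg (200 μCi) oral dose as 2×50-mg capsules with 250 ml water, fasted ≥10 h before and 4 h after dosing. Urine collected at 0-4, 4-8, 8-12, 12-24 h, then every 24 h to 168 h; feces collected as passed to 168 h. Feces homogenized (20% w/w) and combusted; radioactivity measured by LSC.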

[6] = Drug recovery in feces of male Sprague-Dawley rat at 10 mg/kg, po administered as single dose via gavage measured after 168 hrs by liquid scintillation counting; assay type: ADME, organism-based; design: dose 10 mg/kg, dosed compound name [14C]lixivaptan, route oral; settings: in vivo
Outline: (§2)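 Intact SD rats (3/gender) dosed by gavage with [14C]drug 10 mg/kg (10 ml/kg, pluronic F68/water), housed in metabolism cages; urine and feces at 0-8, 8-24 h, then every 24 h to 7 days. Urine counted by LSC; feces homogenized 20% w/w in water, combusted, trapped CO2 counted; cage wash/debris included; % of dose.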

[7] = Drug recovery in feces of female Sprague-Dawley rat at 10 mg/kg, po administered as single dose via gavage measured after 168 hrs by liquid scintillation counting; assay type: ADME, organism-based; design: dose 10 mg/kg, dosed compound name [14C]lixivaptan, route oral; settings: in vivo; outline: as §2
Rattus norvegicus [8] = test: Drug recovery in cage wash/debris of female Sprague-Dawley rat at 10 mg/kg, po administered as single dose via gavage measured after 168 hrs by liquid scintillation counting; assay type: ADME, organism-based; design: dose 10 mg/kg, dosed compound name [14C]lixivaptan, route oral; settings: in vivo; outline: as §2
[9] = Drug recovery in urine of male beagle dog at 10 mg/kg, po administered as single dose via gavage measured after 168 hrs by liquid scintillation counting; assay type: ADME, organism-based, Canis lupus familiaris; design: dose 10 mg/kg, dosed compound name [14C]lixivaptan, route oral; settings: in vivo
Outline: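 Four male beagles got 10 mg/kg (2 ml/kg) [14C]drug suspension (5.0 mg/ml, pluronic F68/water, 1.04 µCi/mg) by gavage. Urine and feces collected over dry ice at 0-8, 8-24 h, then every 24 h to 7 days; urine by LSC, fecal homogenates combusted then LSC; cage wash/debris included; % of dose.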

Homo sapiens [10] = test: AUC in human at 100 mg, po qd for 7 days; assay type: ADME, organism-based, Plasma; design: dosed compound name [14C]lixivaptan; settings: in vivo, 168 h
Rattus norvegicus [11] = test: Half life as total radioactivity in female Sprague-Dawley rat plasma at 10 mg/kg, po administered as single dose via gavage by LC-MS/MS analysis; assay type: ADME, organism-based; design: dose 10 mg/kg, dosed compound name [14C]lixivaptan, route oral; settings: in vivo
Outline: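 Jugular-vein cannulated SD rats (5/gender) given gavage [14C]drug 10 mg/kg in pluronic F68/water; K2EDTA blood 0.25-168 h with donor blood replacement. Parent by validated LC-MS/MS, radioactivity by LSC; Tmax observed; t1/2 = 0.693/kel by terminal log-linear regression.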

Canis familiaris [12] = test: AUC(0 to t) as total radioactivity in male beagle dog plasma at 10 mg/kg, po administered as single dose by LC-MS/MS analysis; assay type: ADME, organism-based, Canis lupus familiaris; design: dose 10 mg/kg, dosed compound name [14C]lixivaptan, route oral; settings: in vivo
Outline: (§3)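 Four male beagles were fasted 18 h and gavaged once with 10 mg/kg (2 ml/kg) [14C]lixivaptan as a 5.0 mg/ml water/pluronic F68 suspension. Jugular K2EDTA blood was sampled from 0.25 to 168 h. Plasma total radioactivity was counted by LSC as ng-equiv/ml and lixivaptan by validated LC-MS/MS. Noncompartmental Cmax, t1/2 and trapezoidal AUC were derived.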

Canis familiaris [13] = test: AUC(0 to infinity) as total radioactivity in male beagle dog plasma at 10 mg/kg, po administered as single dose by LC-MS/MS analysis; assay type: ADME, organism-based, Canis lupus familiaris; design: time infinity, dose 10 mg/kg, dosed compound name [14C]lixivaptan, route oral; settings: in vivo; outline: as §3
Homo sapiens [14] = test: Drug level in human plasma at 100 mg, po administered as single dose measured after 0.5 hrs by liquid scintillation counting; assay type: ADME, organism-based; design: dosed compound name [14C]lixivaptan; settings: in vivo
Outline: (§4)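 Healthy male volunteers fasted ≥10 h, given single oral 100 mg (200 µCi) [14C]drug as two 50-mg capsules with 250 ml water. Plasma (from ~50 ml blood) at 0.5, 2, 4, 8, 12, 24, 36 h, profiled per subject. Acetonitrile extraction, C18 radio-HPLC with 0.2% formic acid acetonitrile/water gradient, on-line radioactivity detection as % plasma radioactivity; ng-equiv/ml from % × total radioactivity.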

Homo sapiens [15] = test: Drug level in human plasma at 100 mg, po administered as single dose measured after 2 hrs by liquid scintillation counting; assay type: ADME, organism-based; design: dosed compound name [14C]lixivaptan; settings: in vivo; outline: as §4
Homo sapiens [16] = test: Drug level in human plasma at 100 mg, po administered as single dose measured after 8 hrs by liquid scintillation counting; assay type: ADME, organism-based; design: dosed compound name [14C]lixivaptan; settings: in vivo; outline: as §4
Homo sapiens [17] = test: Drug level in human plasma at 100 mg, po administered as single dose measured after 12 hrs by liquid scintillation counting; assay type: ADME, organism-based; design: dosed compound name [14C]lixivaptan; settings: in vivo; outline: as §4
Rattus norvegicus [18] = test: Drug level in female Sprague-Dawley rat plasma at 10 mg/kg, po administered as single dose via gavage measured after 1 hr by liquid scintillation counting; assay type: ADME, organism-based; design: dose 10 mg/kg, dosed compound name [14C]lixivaptan, route oral; settings: in vivo
Outline: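 Sprague-Dawley rats (9/gender) were fasted 18 h and gavaged once with [14C]lixivaptan at 10 mg/kg (10 ml/kg), about 29.8 µCi/mg, suspended in deionized water with pluronic F68. Plasma came by cardiac puncture under isoflurane at 1, 8 and 24 h (3/gender/time) and was extracted twice with 2 volumes of acetonitrile. C18 radio-HPLC with a flow scintillation detector gave percent of plasma radioactivity per peak.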

Canis familiaris [19] = test: Drug level in beagle dog plasma at 10 mg/kg, po administered as single dose measured after 2 hrs by liquid scintillation counting; assay type: ADME, organism-based, Canis lupus familiaris; design: dose 10 mg/kg, dosed compound name [14C]lixivaptan, route oral; settings: in vivo
Outline: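 Four male beagles fasted 18 h were gavaged once with [14C]lixivaptan at 10 mg/kg (2 ml/kg). The 5.0 mg/ml suspension was in deionized water with pluronic F68 (1.04 µCi/mg). Jugular K2EDTA plasma was taken at 2, 8 and 24 h and extracted twice with 2 volumes of acetonitrile. Profiling used C18 radio-HPLC (ammonium formate/acetonitrile gradient) with on-line flow scintillation detection. Each peak is reported as percent of plasma radioactivity.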

Tmax (Homo sapiens [1]): 1.2 h
Cmax (Rattus norvegicus [2]): 2820 ngequiv/ml
AUCt (Rattus norvegicus [3]): 65700 ng.Eq.hr/ml
Radiolabel recovery [4]: 20.5%
Radiolabel recovery (Homo sapiens [5]): 84.2%
Radiolabel recovery [6]: 91%
Radiolabel recovery [7]: 92%
Radiolabel recovery (Rattus norvegicus [8]): 3.51%
Radiolabel recovery [9]: 7.95%
AUC (Homo sapiens [10]): 1860 ng.Eq.hr/ml
t1/2 (Rattus norvegicus [11]): 33.6 h
AUCt (Canis familiaris [12]): 82800 ng.Eq.hr/ml
AUC (Canis familiaris [13]): 94900 ng.Eq.hr/ml
Compound recovery (Homo sapiens [14]): 43.5%
Compound recovery (Homo sapiens [15]): 13.4%
Compound recovery (Homo sapiens [16]): 6.7%
Compound recovery (Homo sapiens [17]): 5.6%
Compound recovery (Rattus norvegicus [18]): 29.9%
Compound recovery (Canis familiaris [19]): 21.2%
SMILES: Cc1ccc(F)cc1[14C](=O)Nc1ccc(C(=O)N2Cc3cccn3Cc3ccccc32)c(Cl)c1
